Measured values as given in ChEMBL document CHEMBL1124273, “Synthesis and antiviral activity of certain 4-substituted and 2,4-disubstituted 7-[(2-hydroxyethoxy)methyl]pyrrolo[2,3-d]pyrimidines” (J Med Chem, 1988).

Experiments:
[1] = The compound was tested for cytotoxicity against BSC1 cell; format: functional, cell-based; conditions: Cercopithecidae, BSC-1
Summary of the method: (§1)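 Visual cytotoxicity was scored on uninfected cells in the plaque-reduction plates: BSC-1 (HSV-1 assay) or HFF (HCMV assay), both grown in MEM(E) with 10% FBS. Cells were examined at 35- and 60-fold magnification and scored 0 to 4+ on the day of staining for plaque counting. The highest concentration tested was 100 μM.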

HFF = assay: The compound was tested for cytotoxicity against human foreskin fibroblast cell; format: functional, cell-based; summary of the method: as §1
Human alphaherpesvirus 1 = assay: Antiviral activity against Herpes simplex virus type 1 determined by plaque reduction assay; format: functional, organism-based
Cytomegalovirus = assay: Inhibitory activity against human cytomegalovirus determined by plaque reduction assay; format: functional, organism-based; conditions: Human betaherpesvirus 5
[2] = Average percent inhibition of DNA, RNA, and protein synthesis determined in KB cells; format: functional, cell-based; conditions: Homo sapiens
Summary of the method: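 KB cells (human oral epidermoid carcinoma) grown in MEM(H) with 5% FBS. Cytotoxicity was measured as inhibition of radioactive precursor incorporation into DNA, RNA and protein. An I50 for each was obtained by linear regression against log concentration, and the three I50 values were averaged. The highest concentration tested was 100 μM.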

[3] = The compound was tested for cytotoxicity against BSC-1 cells; format: functional, cell-based; conditions: Cercopithecidae; summary of the method: as §1

Row | SMILES | IC50 (Human alphaherpesvirus 1) [µM] | IC50 (Cytomegalovirus) [µM] | IC50 [2] [µM] | IC50 [1] [µM] | IC50 (HFF) [µM] | IC50 [3] [µM]
1 | CSc1nc(N)c2ccn(COCCO)c2n1 | > 100 | > 100 |  | > 100 | > 100 | 
2 | Nc1ncnc2c1ccn2COCCO | > 100 | > 100 | > 100 | > 100 | > 100 | 
3 | CS(=O)(=O)c1nc(N)c2ccn(COCCO)c2n1 | > 100 | > 100 |  | > 100 | > 100 | 
4 | Nc1nc(Cl)nc2c1ccn2COCCO | > 100 | > 100 |  | > 100 | > 100 | 
5 | Nc1nc(N)c2ccn(COCCO)c2n1 | > 100 | > 100 |  | > 100 | > 100 | 
6 | CSc1nc(Cl)c2ccn(COCCOC(C)=O)c2n1 | > 100 | > 100 | 33 |  | 100 | > 100
7 | CSc1nc(Cl)c2ccn(COCCO)c2n1 | > 100 | > 100 |  | > 100 | 30 | 
8 | CC(=O)Nc1nc(Cl)c2ccn(COCCO)c2n1 | > 100 | > 100 | 112 | > 100 | > 100 | 
9 | Nc1nc(O)nc2c1ccn2COCCO | > 100 | > 100 |  | > 100 | > 100 | 
10 | Nc1nc2c(ncn2COC(CO)CO)c(=O)[nH]1 [GANCICLOVIR] |  | 8.8 | 1000 | > 100 | > 100 | 

Now from value to compound, other results behind:

Row | IC50 (Human alphaherpesvirus 1) [µM] | IC50 (Cytomegalovirus) [µM] | IC50 [2] [µM] | SMILES | IC50 [1] [µM] | IC50 (HFF) [µM] | IC50 [3] [µM]
11 | > 100 | > 100 |  | COc1nc(N)c2ccn(COCCO)c2n1 | > 100 | > 100 | 
12 | > 100 | 40 |  | CC(=O)OCCOCn1ccc2c(Cl)nc(Cl)nc21 | > 100 | 100 | 
13 | > 100 | 37 |  | OCCOCn1ccc2c(Cl)nc(Cl)nc21 | > 100 | 100 | 
14 |  | 63 | > 100 | Nc1nc2c(ncn2COCCO)c(=O)[nH]1 [ACYCLOVIR] | > 100 | > 100 | 
